We go through 33 compounds from ChEMBL document CHEMBL4715928, “Discovery of Dipeptides as Potent Botulinum Neurotoxin A Light-Chain Inhibitors” (ACS Med Chem Lett, 2021).

The structures appear in SMILES notation.

For one assay, the system named is Clostridium botulinum. Briefly: Zinc chelating activity mediated inhibition of Clostridium botulinum BoNT/A LC activity at 15 uM using SNAPtide as substrate measured for 10 mins by FRET assay relative to control. In short, it runs like this:
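Recombinant BoNT/A light chain at 20 nM, 8 μM SNAPtide FRET substrate, each dipeptide tested at 15 μM. Reactions were run in triplicate, and percent inhibition is the mean of the three.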
Take `CC[C@H](C)[C@H](NC(=O)[C@H](Cc1ccccc1)NS(=O)(=O)c1ccccc1)C(=O)NO`: the inhibition (as a rule, the share of the control response that was lost under treatment) was found to be 52%.

Consider `CC[C@H](C)[C@@H](NS(=O)(=O)c1ccc(-c2ccc(Cl)cc2)cc1)C(=O)N[C@@H](Cc1ccccc1)C(=O)NO`, for which the inhibition was 62%.

On to `CC[C@H](C)[C@H](NC(=O)[C@H](NS(=O)(=O)c1ccc(-c2ccc(Cl)cc2)cc1)[C@@H](C)CC)C(=O)NO`, for which the inhibition was 69%.

`CC[C@H](C)[C@H](NC(=O)[C@H](C)NS(=O)(=O)c1ccc(-c2ccc(Cl)cc2)cc1)C(=O)NO` displayed an inhibition of 31%.

With `CC[C@H](C)[C@@H](NC(=O)[C@H](NS(=O)(=O)c1ccc(-c2ccc(Cl)cc2)cc1)[C@@H](C)CC)C(=O)NO`, the inhibition was 48%.

As to `CC[C@H](C)[C@H](NS(=O)(=O)c1ccc(-c2ccc(Cl)cc2)cc1)C(=O)N[C@@H](C(=O)NO)[C@@H](C)CC`, the inhibition was found to be 57%.

The compound `CC[C@H](C)[C@H](NS(=O)(=O)c1ccc(-c2ccc(Cl)cc2)cc1)C(=O)N[C@@H](C)C(=O)NO` yielded an inhibition of 55%.

The compound `CCOc1ccc(S(=O)(=O)N[C@@H](Cc2ccccc2)C(=O)N[C@H](C(=O)NO)[C@@H](C)CC)cc1OCC` registered an inhibition of 22%.

In turn, `CC[C@H](C)[C@H](NC(=O)[C@H](Cc1ccccc1)NS(=O)(=O)c1ccc(-c2ccccc2)cc1)C(=O)NO` displayed an inhibition of 77%.

As for `CC[C@H](C)[C@H](NC(=O)[C@H](Cc1ccccc1)NS(=O)(=O)c1ccc(Cl)cc1)C(=O)NO`, the inhibition was found to be 77%.

As for `CC[C@H](C)[C@H](NC(=O)[C@H](Cc1ccccc1)NS(=O)(=O)c1cccc(C(C)(C)C)c1)C(=O)NO`, the inhibition amounted to 93%.

Compound `CC[C@H](C)[C@H](NC(=O)[C@H](CC(C)C)NS(=O)(=O)c1ccc(-c2ccc(Cl)cc2)cc1)C(=O)NO` came in with an inhibition of 100%.

With `CC[C@H](C)[C@H](NC(=O)[C@H](Cc1ccccc1)NS(=O)(=O)c1cccc(Cl)c1)C(=O)NO`, the inhibition was 79%.

`CC[C@H](C)[C@H](NS(=O)(=O)c1ccc(-c2ccc(Cl)cc2)cc1)C(=O)N[C@@H](Cc1ccccc1)C(=O)NO` had an inhibition of 44%.

Compound `CC[C@H](C)[C@H](NC(=O)[C@@H](NS(=O)(=O)c1ccc(-c2ccc(Cl)cc2)cc1)[C@@H](C)CC)C(=O)NO` yielded an inhibition of 85%.

The compound `CC[C@H](C)[C@H](NC(=O)C(C)(C)NS(=O)(=O)c1ccc(-c2ccc(Cl)cc2)cc1)C(=O)NO` yielded an inhibition of 84%.

As to `CC[C@H](C)[C@H](NC(=O)[C@H](Cc1ccccc1)NS(=O)(=O)c1c(Cl)cccc1Cl)C(=O)NO`, the inhibition is 83%.

In the case of `CC[C@H](C)[C@H](NS(=O)(=O)c1ccc(-c2ccc(Cl)cc2)cc1)C(=O)NCC(=O)NO`, the inhibition is 18%.

Compound `CC[C@H](C)[C@H](NS(=O)(=O)c1ccc(-c2ccc(Cl)cc2)cc1)C(=O)NC(C)(C)C(=O)NO` came in with an inhibition of 11%.

Consider `CC[C@H](C)[C@H](NS(=O)(=O)c1ccc(-c2ccc(Cl)cc2)cc1)C(=O)NCCC(=O)NO`, for which the inhibition was 62%.

On to `CC[C@H](C)[C@H](NC(=O)[C@H](Cc1ccccc1)NS(=O)(=O)c1ccc(-c2ccc(Cl)cc2)cc1)C(=O)NO`, for which the inhibition was determined as 100%.

Consider `CC[C@H](C)[C@H](NC(=O)[C@H](Cc1ccccc1)NS(=O)(=O)c1ccc(C2CCCCC2)cc1)C(=O)NO`, for which the inhibition worked out at 57%.

On to `CC[C@H](C)[C@@H](NC(=O)[C@@H](Cc1ccccc1)NS(=O)(=O)c1ccc(-c2ccc(Cl)cc2)cc1)C(=O)NO`, for which the inhibition amounted to 63%.

As to `CC[C@H](C)[C@H](NC(=O)[C@H](Cc1ccccc1)NS(=O)(=O)c1ccc(Br)cc1)C(=O)NO`, the inhibition amounted to 87%.

As for `CC[C@H](C)[C@H](NC(=O)[C@@H](Cc1ccccc1)NS(=O)(=O)c1ccc(-c2ccc(Cl)cc2)cc1)C(=O)NO`, the inhibition was 41%.

For `CC[C@H](C)[C@H](NC(=O)[C@H](Cc1ccccc1)NS(=O)(=O)c1cc(Cl)cc(Cl)c1)C(=O)NO`, the inhibition is 100%.

System in a further assay: not listed separately
Briefly: Zinc chelating activity mediated inhibition of Clostridium botulinum BoNT/A LC activity using SNAPtide as substrate measured for 10 mins by FRET assay. In short, it runs like this: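 BoNT/A light chain at 20 nM was incubated with 8 μM SNAPtide substrate across a range of dipeptide concentrations. IC50 values were derived from the concentration series.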
With `CCC[C@H](NC(=O)[C@@H](NS(=O)(=O)c1ccc(-c2ccc(Cl)cc2)cc1)[C@@H](C)CC)C(=O)NO`, half-maximal inhibition (IC50) was put at 1000 nM.

As to `CCC[C@H](NC(=O)[C@@H](NS(=O)(=O)c1cc(Cl)cc(Cl)c1)[C@@H](C)CC)C(=O)NO`, half-maximal inhibition (IC50) required 89 nM.

For `CCC[C@H](NC(=O)[C@H](Cc1ccccc1)NS(=O)(=O)c1cc(Cl)cc(Cl)c1)C(=O)NO`, the IC50 (commonly the point on the concentration scale where inhibition reaches its midpoint) came out at 43 nM.

`CC[C@H](C)[C@H](NS(=O)(=O)c1cc(Cl)cc(Cl)c1)C(=O)N[C@@H](CC(C)C)C(=O)NO` displayed an IC50 of 150 nM.

The compound `CC[C@H](C)[C@H](NC(=O)[C@@H](NS(=O)(=O)c1cc(Cl)cc(Cl)c1)C(C)C)C(=O)NO` returned a 50% inhibitory concentration (IC50) of 69 nM.

For the compound `CC[C@H](C)[C@H](NC(=O)[C@H](Cc1ccccc1)NS(=O)(=O)c1ccc(-c2ccc(Cl)cc2)cc1)C(=O)NO`, the IC50 stood at 2400 nM.

`CC[C@H](C)[C@H](NC(=O)[C@@H](NS(=O)(=O)c1ccc(-c2ccc(Cl)cc2)cc1)C(C)C)C(=O)NO` yielded an IC50 of 2900 nM.

In turn, `CC(C)[C@H](NC(=O)[C@H](Cc1ccccc1)NS(=O)(=O)c1cc(Cl)cc(Cl)c1)C(=O)NO` returned an IC50 of 21 nM.

Regarding `CC[C@H](C)[C@H](NC(=O)[C@H](Cc1ccccc1)NS(=O)(=O)c1cc(Cl)cc(Cl)c1)C(=O)NO`, the IC50 is 150 nM.
